Activity calls are given as the source filed them.
How the values were obtained:
Type in all cases: cell-based
[1] = biological target: Toll-like receptor 3 (Homo sapiens) (UniProt O15455); experiment: Agonist activity at human TLR3 expressed in HEK293 cells by SEAP reporter gene assay
[2] = biological target: T1, Toll-like receptor 8 (Homo sapiens) (UniProt Q9NR97); experiment: Agonist activity at TLR8 in human PBMC assessed as induction of myeloid dendritic cell maturation by measuring CD80 level at 0.1 uM after 6 hrs by flow cytometry
T1 sequence (whole entry): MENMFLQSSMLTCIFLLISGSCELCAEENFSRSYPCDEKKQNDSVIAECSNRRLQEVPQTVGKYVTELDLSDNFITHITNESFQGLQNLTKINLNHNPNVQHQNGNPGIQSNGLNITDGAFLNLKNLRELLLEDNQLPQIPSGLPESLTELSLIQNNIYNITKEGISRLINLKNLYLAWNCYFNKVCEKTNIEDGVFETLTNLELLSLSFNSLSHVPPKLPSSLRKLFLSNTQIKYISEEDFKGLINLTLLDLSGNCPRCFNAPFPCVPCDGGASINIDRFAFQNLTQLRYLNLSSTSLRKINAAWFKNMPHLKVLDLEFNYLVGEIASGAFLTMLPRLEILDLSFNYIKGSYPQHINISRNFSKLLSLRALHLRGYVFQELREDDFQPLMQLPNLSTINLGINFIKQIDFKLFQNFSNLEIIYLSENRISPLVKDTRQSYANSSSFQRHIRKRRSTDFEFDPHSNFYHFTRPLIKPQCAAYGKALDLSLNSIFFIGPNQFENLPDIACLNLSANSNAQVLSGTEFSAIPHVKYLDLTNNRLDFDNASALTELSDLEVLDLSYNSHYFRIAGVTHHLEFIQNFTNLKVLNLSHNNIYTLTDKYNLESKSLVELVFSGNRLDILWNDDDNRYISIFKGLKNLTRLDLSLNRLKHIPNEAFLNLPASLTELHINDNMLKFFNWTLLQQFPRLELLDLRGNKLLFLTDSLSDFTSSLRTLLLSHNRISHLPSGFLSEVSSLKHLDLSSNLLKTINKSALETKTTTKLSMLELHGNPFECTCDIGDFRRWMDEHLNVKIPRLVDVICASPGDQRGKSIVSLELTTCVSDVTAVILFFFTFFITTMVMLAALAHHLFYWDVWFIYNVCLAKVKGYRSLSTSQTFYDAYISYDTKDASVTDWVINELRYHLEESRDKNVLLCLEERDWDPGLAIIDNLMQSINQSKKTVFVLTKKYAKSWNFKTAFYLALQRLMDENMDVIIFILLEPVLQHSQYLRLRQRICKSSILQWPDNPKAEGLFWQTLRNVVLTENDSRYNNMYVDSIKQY
Summary of the method: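 hPBMCs stimulated 6 h at a single 0.1 μM dose; HLA-DR, MHC-I, CD80 and CD86 on mDCs and pDCs measured by flow cytometry, expressed as fold change versus unstimulated cells. Mean ± SD of three independent experiments in three different donors.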

[3] = biological target: T2, Toll-like receptor 9 (Homo sapiens) (UniProt Q9NR96); experiment: Agonist activity at human TLR9 expressed in HEK293 cells by SEAP reporter gene assay
T2 sequence (whole entry): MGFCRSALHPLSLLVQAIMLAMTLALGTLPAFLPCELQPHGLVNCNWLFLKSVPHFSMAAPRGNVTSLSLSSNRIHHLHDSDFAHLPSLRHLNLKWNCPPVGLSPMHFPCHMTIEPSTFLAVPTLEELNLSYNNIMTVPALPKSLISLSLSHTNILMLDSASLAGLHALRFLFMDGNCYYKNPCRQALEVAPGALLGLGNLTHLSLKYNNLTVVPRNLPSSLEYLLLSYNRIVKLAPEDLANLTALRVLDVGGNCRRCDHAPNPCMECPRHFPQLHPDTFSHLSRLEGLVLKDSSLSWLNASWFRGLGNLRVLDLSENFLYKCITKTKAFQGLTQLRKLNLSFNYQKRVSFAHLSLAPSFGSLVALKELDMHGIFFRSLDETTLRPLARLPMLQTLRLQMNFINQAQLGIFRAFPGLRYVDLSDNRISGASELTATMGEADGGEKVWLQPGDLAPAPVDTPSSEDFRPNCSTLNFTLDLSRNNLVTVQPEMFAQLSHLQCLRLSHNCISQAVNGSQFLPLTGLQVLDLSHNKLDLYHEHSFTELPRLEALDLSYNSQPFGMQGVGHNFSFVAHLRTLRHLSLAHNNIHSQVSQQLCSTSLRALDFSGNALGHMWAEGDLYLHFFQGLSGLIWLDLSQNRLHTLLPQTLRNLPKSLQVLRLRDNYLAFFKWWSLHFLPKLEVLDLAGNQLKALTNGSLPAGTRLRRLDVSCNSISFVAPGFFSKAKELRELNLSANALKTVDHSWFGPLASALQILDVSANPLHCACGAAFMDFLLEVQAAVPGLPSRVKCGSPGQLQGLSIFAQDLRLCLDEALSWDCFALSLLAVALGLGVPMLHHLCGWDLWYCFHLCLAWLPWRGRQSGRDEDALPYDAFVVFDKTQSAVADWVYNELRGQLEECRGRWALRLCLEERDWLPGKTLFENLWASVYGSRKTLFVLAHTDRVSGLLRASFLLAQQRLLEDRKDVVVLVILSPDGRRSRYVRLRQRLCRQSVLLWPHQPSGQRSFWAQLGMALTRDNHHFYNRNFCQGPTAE

Measured: Activity

Toll-like receptor 3 (Homo sapiens), sequence (O15455 whole entry): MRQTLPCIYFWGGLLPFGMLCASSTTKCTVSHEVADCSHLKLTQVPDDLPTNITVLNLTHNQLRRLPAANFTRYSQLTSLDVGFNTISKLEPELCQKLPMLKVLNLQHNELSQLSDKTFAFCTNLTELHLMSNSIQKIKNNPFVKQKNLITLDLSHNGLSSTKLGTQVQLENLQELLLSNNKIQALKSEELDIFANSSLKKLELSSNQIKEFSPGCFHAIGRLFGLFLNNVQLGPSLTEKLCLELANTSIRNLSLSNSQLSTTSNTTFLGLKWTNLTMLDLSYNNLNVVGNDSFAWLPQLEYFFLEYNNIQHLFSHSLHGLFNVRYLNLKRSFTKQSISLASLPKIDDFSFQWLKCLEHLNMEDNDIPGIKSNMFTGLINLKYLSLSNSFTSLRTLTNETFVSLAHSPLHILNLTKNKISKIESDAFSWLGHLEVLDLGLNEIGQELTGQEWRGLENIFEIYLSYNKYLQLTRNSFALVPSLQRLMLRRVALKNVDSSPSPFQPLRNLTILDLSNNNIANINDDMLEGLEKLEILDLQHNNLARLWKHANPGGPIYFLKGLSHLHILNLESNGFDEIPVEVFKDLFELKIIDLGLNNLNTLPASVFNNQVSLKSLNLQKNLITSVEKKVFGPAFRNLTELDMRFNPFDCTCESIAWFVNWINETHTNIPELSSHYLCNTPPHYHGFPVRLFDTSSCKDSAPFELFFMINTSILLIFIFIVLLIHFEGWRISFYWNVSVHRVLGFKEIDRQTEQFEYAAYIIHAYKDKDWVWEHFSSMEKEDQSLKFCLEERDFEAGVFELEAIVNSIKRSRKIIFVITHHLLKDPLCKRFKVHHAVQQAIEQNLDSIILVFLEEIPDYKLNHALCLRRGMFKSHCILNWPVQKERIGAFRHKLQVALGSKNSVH

Nc1nc(OCCCCO)nc2c1[nH]c(=O)n2CC1CCNCC1
inactive: all assays above

From ChEMBL document CHEMBL4627265, “Optimization of 8-oxoadenines with toll-like-receptor 7 and 8 activity” (Bioorg Med Chem Lett, 2020)
